Assay results: ChEMBL document CHEMBL4043303, “Development of Novel Melanocortin Receptor Agonists Based on the Cyclic Peptide Framework of Sunflower Trypsin Inhibitor-1” (J Med Chem, 2018)
Active and inactive are the calls of the source. No cut-off for these calls is given here.

Columns and labels:
[1] = Solubility of the compound in water at 1 mM; format: physicochemical; settings: buffer, 1000 µM
[2] = target: T1, Melanocyte-stimulating hormone receptor (Homo sapiens, UniProt Q01726); experiment: Displacement of [125I]-NDP-alpha-MSH from human MC1R LBD expressed in HEK293 cell membranes incubated for 16 to 23 hrs in dark by scintillation proximity assay; parameters: concentration or dose not given beside the values; settings: concentration not given here
[3] = target: T2, Melanocortin receptor 4 (Homo sapiens, UniProt P32245); experiment: Agonist activity at human MC4R expressed in high doxycyclin-treated HEK293 cell membranes assessed as increase in cAMP production after 15 mins by HTRF method; format: functional, cell-based
Method in brief: (§1)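 T-REx-293 cells stably expressing doxycycline-inducible human MC1R, MC3R or MC4R; expression induced 24 h with 0.1 ng/mL (low) or 10 ng/mL (high, MC4R only) doxycycline. 1000 cells/well in HBSS, 20 mM HEPES pH 7.4, 0.1% BSA, 1 mM IBMX; stimulated at 37 °C. Time-resolved FRET cAMP read-out normalized to NDP-α-MSH maximum.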

[4] = target: T3, Melanocortin receptor 3 (Homo sapiens, UniProt P41968); experiment: Agonist activity at human MC3R expressed in low doxycyclin-treated HEK293 cell membranes assessed as increase in cAMP production after 45 mins by HTRF method; format: functional, cell-based; parameters: concentration or dose not given beside the values; method in brief: as §1
[5] = target: T3, Melanocortin receptor 3; experiment: Displacement of [125I]-NDP-alpha-MSH from human MC3R LBD expressed in HEK293 cell membranes incubated for 16 to 23 hrs in dark by scintillation proximity assay; parameters: concentration or dose not given beside the values; settings: concentration not given here
[6] = target: T2, Melanocortin receptor 4; experiment: Displacement of [125I]-NDP-alpha-MSH from human MC4R LBD expressed in HEK293 cell membranes incubated for 16 to 23 hrs in dark by scintillation proximity assay; parameters: concentration or dose not given beside the values; settings: concentration not given here
[7] = target: T1, Melanocyte-stimulating hormone receptor; experiment: Agonist activity at human MC1R expressed in low doxycyclin-treated HEK293 cell membranes assessed as increase in cAMP production after 45 mins by HTRF method; format: functional, cell-based
[8] = target: T4, Melanocortin receptor 5 (Homo sapiens, UniProt P33032); experiment: Displacement of [125I]-NDP-alpha-MSH from human MC5R LBD expressed in HEK293 cell membranes incubated for 16 to 23 hrs in dark by scintillation proximity assay; parameters: concentration or dose not given beside the values; settings: concentration not given here
[9] = target: T2, Melanocortin receptor 4; experiment: Agonist activity at human MC4R expressed in low doxycyclin-treated HEK293 cell membranes assessed as increase in cAMP production up to 100 uM after 45 mins by HTRF method; format: functional, cell-based
Method in brief: (§2)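 Stable T-REx-293 clones (Zeocin-selected, human receptor cDNA in pcDNA4/TO), receptor expression induced with 0.1 ng/mL doxycycline for 24 h. 1000 cells/well in HBSS with Ca2+/Mg2+, 20 mM HEPES pH 7.4, 0.1% BSA. Stimulation for 45 min at 37 °C with 1 mM IBMX. cAMP read by LANCE HTRF (665/615 nm).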

[10] = species on record: Bos taurus; experiment: Inhibition of bovine trypsin at 5 uM using Boc-QAR-pNA as substrate preincubated for 1 hr followed by substrate addition measured every 30 secs for 300 secs by […]
[11] = target: T2, Melanocortin receptor 4; experiment: Agonist activity at human MC4R expressed in low doxycyclin-treated HEK293 cell membranes assessed as increase in cAMP production after 45 mins by HTRF method; format: functional, cell-based; method in brief: as §1
[12] = target: T3, Melanocortin receptor 3; experiment: Agonist activity at human MC3R expressed in low doxycyclin-treated HEK293 cell membranes assessed as increase in cAMP production up to 100 uM after 45 mins by HTRF method; format: functional, cell-based; method in brief: as §2
[13] = target: T3, Melanocortin receptor 3; experiment: Displacement of [125I]-NDP-alpha-MSH from human MC3R LBD expressed in HEK293 cell membranes up to 100 uM incubated for 16 to 23 hrs in dark by scintillation proximity assay
[14] = target: T2, Melanocortin receptor 4; experiment: Agonist activity at human MC4R expressed in high doxycyclin-treated HEK293 cell membranes assessed as increase in cAMP production up to 100 uM after 15 mins by HTRF method; format: functional, cell-based
Method in brief: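 Stable T-REx-293 clone expressing human MC4R, induced with 10 ng/mL doxycycline for 24 h. 1000 cells/well in HBSS/20 mM HEPES pH 7.4/0.1% BSA. Stimulation for 15 min at 37 °C with 1 mM IBMX. LANCE HTRF cAMP read-out.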

[15] = target: T4, Melanocortin receptor 5; experiment: Displacement of [125I]-NDP-alpha-MSH from human MC5R LBD expressed in HEK293 cell membranes up to 100 uM incubated for 16 to 23 hrs in dark by scintillation proximity assay
[16] = target: T1, Melanocyte-stimulating hormone receptor; experiment: Displacement of [125I]-NDP-alpha-MSH from human MC1R LBD expressed in HEK293 cell membranes up to 100 uM incubated for 16 to 23 hrs in dark by scintillation proximity assay
[17] = target: T2, Melanocortin receptor 4; experiment: Displacement of [125I]-NDP-alpha-MSH from human MC4R LBD expressed in HEK293 cell membranes up to 100 uM incubated for 16 to 23 hrs in dark by scintillation proximity assay
[18] = target: T1, Melanocyte-stimulating hormone receptor; experiment: Agonist activity at human MC1R expressed in low doxycyclin-treated HEK293 cell membranes assessed as increase in cAMP production up to 100 uM after 45 mins by HTRF method; format: functional, cell-based; method in brief: as §2
[19] = target: T1, Melanocyte-stimulating hormone receptor; experiment: Displacement of [125I]-NDP-alpha-MSH from human MC1R LBD expressed in HEK293 cell membranes up to 1 uM incubated for 16 to 23 hrs in dark by scintillation proximity assay

T2 sequence (P32245 whole entry): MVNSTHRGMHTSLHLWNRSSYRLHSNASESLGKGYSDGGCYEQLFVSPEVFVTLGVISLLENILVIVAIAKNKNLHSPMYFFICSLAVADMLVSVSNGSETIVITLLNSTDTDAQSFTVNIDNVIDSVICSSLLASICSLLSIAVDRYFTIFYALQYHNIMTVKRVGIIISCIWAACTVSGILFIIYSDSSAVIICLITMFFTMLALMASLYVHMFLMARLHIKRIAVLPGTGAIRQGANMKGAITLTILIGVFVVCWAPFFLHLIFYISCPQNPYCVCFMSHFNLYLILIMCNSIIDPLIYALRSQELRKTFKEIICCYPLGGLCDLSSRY
T3 sequence (P41968 whole entry, the tested form may be a part): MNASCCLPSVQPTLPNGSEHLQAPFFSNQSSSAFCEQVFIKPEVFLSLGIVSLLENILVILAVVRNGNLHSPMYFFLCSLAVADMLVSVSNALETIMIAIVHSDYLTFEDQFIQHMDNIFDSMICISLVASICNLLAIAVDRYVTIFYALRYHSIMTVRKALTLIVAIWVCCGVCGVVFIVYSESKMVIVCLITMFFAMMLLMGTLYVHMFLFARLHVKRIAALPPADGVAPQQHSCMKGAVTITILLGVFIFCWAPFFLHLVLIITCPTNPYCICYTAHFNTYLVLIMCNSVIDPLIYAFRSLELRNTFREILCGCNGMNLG
T4 sequence (P33032 whole entry, the tested form may be a part): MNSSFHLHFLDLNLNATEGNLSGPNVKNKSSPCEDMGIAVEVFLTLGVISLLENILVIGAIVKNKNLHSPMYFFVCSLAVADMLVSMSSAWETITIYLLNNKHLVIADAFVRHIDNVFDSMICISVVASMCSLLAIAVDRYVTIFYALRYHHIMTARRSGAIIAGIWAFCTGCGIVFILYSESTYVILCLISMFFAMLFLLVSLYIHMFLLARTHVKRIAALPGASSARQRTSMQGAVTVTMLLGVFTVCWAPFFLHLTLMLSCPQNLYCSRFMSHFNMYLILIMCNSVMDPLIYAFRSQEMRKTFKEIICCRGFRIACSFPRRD
T1 sequence (Q01726 whole entry, looked up, the tested form may be a part): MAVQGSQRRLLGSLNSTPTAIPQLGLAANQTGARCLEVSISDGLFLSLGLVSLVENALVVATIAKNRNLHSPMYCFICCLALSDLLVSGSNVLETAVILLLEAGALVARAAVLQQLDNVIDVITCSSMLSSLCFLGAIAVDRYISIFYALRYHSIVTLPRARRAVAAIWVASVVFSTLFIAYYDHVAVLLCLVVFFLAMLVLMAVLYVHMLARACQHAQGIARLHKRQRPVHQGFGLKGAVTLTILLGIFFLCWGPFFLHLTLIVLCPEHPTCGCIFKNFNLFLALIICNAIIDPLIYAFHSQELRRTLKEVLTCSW

SMILES	solubility [1]	inhibition [2]	Activity [3]	Activity [4]	inhibition [5]	inhibition [6]	Activity [7]	inhibition [8]	Activity [9]	inhibition [10]	Activity [11]	Activity [12]	inhibition [13]	Activity [14]	inhibition [15]	inhibition [16]	inhibition [17]	Activity [18]	inhibition [19]
CC[C@H](C)[C@@H]1NC(=O)[C@@H]2CCCN2C(=O)[C@H](Cc2c[nH]c3ccccc23)N(C)C(=O)[C@H](CCCNC(=N)N)NC(=O)[C@@H](Cc2ccccc2)NC(=O)[C@H](Cc2cnc[nH]2)N(C)C(=O)[C@H]([C@@H](C)O)NC(=O)[C@@H]2CSSC[C@H](NC1=O)C(=O)N[C@@H](Cc1ccccc1)C(=O)N1CCC[C@H]1C(=O)N[C@@H](CC(=O)O)C(=O)NCC(=O)N[C@@H](CCCNC(=N)N)C(=O)N2	Soluble	100%	100%	100%	100%	100%	100%	100%	inactive										
CC[C@H](C)[C@@H]1NC(=O)[C@@H]2CCCN2C(=O)[C@@H]2CCCN2C(=O)[C@H]([C@@H](C)CC)NC(=O)[C@H](CO)NC(=O)[C@H](C)NC(=O)[C@H]([C@H](C)O)NC(=O)[C@@H]2CSSC[C@H](NC1=O)C(=O)N[C@@H](Cc1cnc[nH]1)C(=O)N[C@H](Cc1ccccc1)C(=O)N(C)[C@@H](CCCNC(=N)N)C(=O)N(C)[C@@H](Cc1c[nH]c3ccccc13)C(=O)N[C@@H](CCCNC(=N)N)C(=O)N2		100%	100%	100%	100%	100%	100%	100%		Active	100%								
CC[C@H](C)[C@@H]1NC(=O)[C@@H]2CCCN2C(=O)[C@H](Cc2c[nH]c3ccccc23)N(C)C(=O)[C@H](CCCNC(=N)N)N(C)C(=O)[C@@H](Cc2ccccc2)NC(=O)[C@H](Cc2cnc[nH]2)N(C)C(=O)[C@H]([C@@H](C)O)NC(=O)[C@@H]2CSSC[C@H](NC1=O)C(=O)N[C@@H](Cc1ccccc1)C(=O)N1CCC[C@H]1C(=O)N[C@@H](CC(=O)O)C(=O)NCC(=O)N[C@@H](CCCNC(=N)N)C(=O)N2	Soluble	100%	100%			100%	100%	100%	inactive			inactive	inactive						
CC[C@H](C)[C@@H]1NC(=O)[C@@H]2CCCN2C(=O)[C@@H]2CCCN2C(=O)[C@H]([C@@H](C)CC)NC(=O)[C@H](CO)NC(=O)[C@H](C)NC(=O)[C@H]([C@H](C)O)NC(=O)[C@@H]2CSSC[C@H](NC1=O)C(=O)N[C@@H](Cc1cnc[nH]1)C(=O)N[C@H](Cc1ccccc1)C(=O)N[C@@H](CCCNC(=N)N)C(=O)N[C@@H](Cc1c[nH]c3ccccc13)C(=O)N[C@@H](CCCNC(=N)N)C(=O)N2		100%	100%	100%	100%	100%	100%	100%		Active	100%								
CC[C@H](C)[C@@H]1NC(=O)[C@@H]2CCCN2C(=O)[C@@H]2CCCN2C(=O)[C@H]([C@@H](C)CC)NC(=O)[C@H](CO)NC(=O)[C@H](CCCCN)NC(=O)[C@H]([C@@H](C)O)NC(=O)[C@@H]2CSSC[C@H](NC1=O)C(=O)N[C@@H](Cc1ccccc1)C(=O)N1CCC[C@H]1C(=O)N[C@@H](CC(=O)O)C(=O)NCC(=O)N[C@@H](CCCNC(=N)N)C(=O)N2	Soluble								inactive			inactive	inactive	inactive	inactive	inactive	inactive	inactive	
CC[C@H](C)[C@@H]1NC(=O)[C@@H]2CCCN2C(=O)[C@H](Cc2c[nH]c3ccccc23)NC(=O)[C@H](CCCNC(=N)N)NC(=O)[C@H](Cc2ccccc2)NC(=O)[C@H](Cc2cnc[nH]2)NC(=O)[C@H]([C@@H](C)O)NC(=O)[C@@H]2CSSC[C@H](NC1=O)C(=O)N[C@@H](Cc1ccccc1)C(=O)N1CCC[C@H]1C(=O)N[C@@H](CC(=O)O)C(=O)NCC(=O)N[C@@H](CCCNC(=N)N)C(=O)N2	Soluble		100%		100%		100%	100%	inactive			inactive					inactive		inactive
CC[C@H](C)[C@@H]1NC(=O)[C@@H]2CCCN2C(=O)[C@@H]2CCCN2C(=O)[C@H]([C@@H](C)CC)NC(=O)[C@H](CO)NC(=O)[C@H](C)NC(=O)[C@H]([C@H](C)O)NC(=O)[C@@H]2CSSC[C@H](NC1=O)C(=O)N[C@@H](Cc1cnc[nH]1)C(=O)N[C@H](Cc1ccccc1)C(=O)N(C)[C@@H](CCCNC(=N)N)C(=O)N[C@@H](Cc1c[nH]c3ccccc13)C(=O)N[C@@H](CCCNC(=N)N)C(=O)N2		100%	100%	100%	100%	100%	100%	100%		Active	100%								
